From PubChem BioAssay
Rows were chosen to be rich in hits. Some 0.94% of all compounds tested hit in one or more screens of this group.
GC-B act – GC-B (human) receptor activation | HEK293-GC-B cells, CNP EC30, cGMP TR-FRET; 0% at EC30 CNP, 100% saturating CNP | activation, % at 10 µM | 370,000 compounds, 0.11% hits;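 active = activation at 10 µM reaching about 35% in either raw or pattern-adjusted values, limit read from the data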
NPR1 activator – GC-A (human) enzyme activation | HEK293 GC-A cells, cGMP TR-FRET, EC30 ANP; 0% at EC30 ANP, 100% saturating ANP | activation, % at 10 µM | 370,000 compounds, 0.14% hits; in the data active = activation above about 40%
Arrestin-AP2 inh – blocks beta-arrestin peptide binding to AP2 adaptin; FITC-arrestin peptide / GST-AP2 beads, flow cytometry; AP2 beta2 appendage carries R879A mutation; inhibition, % at 10 µM; 340,000 compounds, 0.31% hits; AID 504490;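 active = inhibition above a set limit, near 3 SD of compounds lacking own fluorescence, cut at about 54% in these data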;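 note: plate controls were DMSO wells for no effect and 5 µM unlabelled arrestin peptide for full effect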
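Test system: GST-tagged AP2 beta2-adaptin appendage (R879A) on 4 µm glutathione beads; also added: fluorescein-tagged arrestin peptide at 50 nM final; timing: 12 min plus 1 h, RT; signal: flow cytometry, FL1 (488/535 nm); read-out: percent drop in bead-associated FITC signal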
GalR3 antag – human GalR3 antagonism. AID 651719. 360,000 compounds, 0.44% hits. HEK293 GalR3-CNG cAMP membrane potential fluorescence; galR3 body fused to GalR1 C-terminus. inhibition, % at 3 µM;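 active = inhibition above the screen-wide average plus 3 SD, cut at about 13% in these data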;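 note: forskolin and galanin both at EC90 stimulate the cells; cAMP rise reported by CNG channel membrane potential dye signal; 0% = forskolin plus galanin with DMSO and 100% = forskolin alone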
Target sequence (O60755 1-299 limits assumed): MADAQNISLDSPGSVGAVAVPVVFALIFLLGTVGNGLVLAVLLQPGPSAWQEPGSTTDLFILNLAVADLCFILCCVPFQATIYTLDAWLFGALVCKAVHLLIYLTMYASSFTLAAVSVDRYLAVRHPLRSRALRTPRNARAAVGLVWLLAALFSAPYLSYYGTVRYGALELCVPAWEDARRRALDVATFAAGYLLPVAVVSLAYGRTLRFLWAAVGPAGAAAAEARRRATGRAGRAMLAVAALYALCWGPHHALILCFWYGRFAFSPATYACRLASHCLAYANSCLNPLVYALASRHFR
Arr-AP2 CP1 – inhibitors of human beta-arrestin and AP2 interaction; shares compounds with Arrestin-AP2 inh; GST-AP2 beads, FITC arrestin peptide binding, flow cytometry; GST-fused beta2-adaptin appendage, R879A mutant; inhibition, % at 10 µM; 1,300 compounds, 2% hits; AID 504908;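 active = inhibition above a set limit, roughly 3 SD of non-fluorescent compound noise, cut at about 38% in these data; inactive = inhibition at or below that limit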;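 note: loss of bead fluorescence from 50 nM FITC arrestin peptide bound to appendage; 0% = negative control wells and 100% = excess unlabelled arrestin peptide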
GST-FITC bead – disrupts GST binding to glutathione beads, arrestin-AP2 artifact | shares compounds with Arrestin-AP2 inh | inhibition, % at 10 µM | 1,300 compounds, 2% hits | GST-fluorescein binding to GSH beads, fluorescence, counter-screen;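 active = inhibition above 50%, about 3 SD of the inhibition seen with non-fluorescent compounds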;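 note: fluorescein maleimide labelled GST captured on 4 micron glutathione beads; higher means more loss of bead fluorescence from quenching or blocked binding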
An asterisk follows results filed as active; . = no result shown.

SMILES	GC-B act	NPR1 activator	Arrestin-AP2 inh	GalR3 antag	Arr-AP2 CP1	GST-FITC bead
CCN=C1NC(c2ccccc2)C(C(=O)OC)=C(C)N1Cc1ccc(C(F)(F)F)cc1 (centres undefined)	-16	-17	.	-6	.	.
CCOC(=O)[C@@]12CCCC3=C1N(CCC3)C(=O)[C@H]2CC(=O)N1CCN(C(=O)c2ccco2)CC1	0	-3	.	.	.	.
COc1cccc(CN(C)C(=O)C2CCC(=O)N(Cc3cccc(F)c3)C2)c1 (centres undefined)	-4	1	42	1	-2	-1
C[C@H](CO)N1C[C@H](C)[C@H](CN(C)Cc2cccc(F)c2)Oc2ncc(C3=CCCC3)cc2C1=O	-3	3	.	-4	.	.
O=C(NCCc1ccc(C(F)(F)F)cc1)C1CCC(=O)N(CCCc2ccccc2)C1 (centres undefined)	-4	1	-2	-2	6	4
COc1ccc(-c2n[nH]c(=S)n2Cc2ccccc2)cc1	1	-1	56*	-9	-22	-7
O=[N+]([O-])c1ccc(SN2CCCCC2)c([N+](=O)[O-])c1	1	9	.	-5	.	.
Cc1nc(OCC(=O)c2ccc(Cl)cc2)c(C#N)c2c1COC(C)(C)C2	-2	16	91*	-3	3	-3
C[C@H](O)[C@@H]1CN2CCc3ccc(-c4ccc5c(c4)OCO5)cc3[C@@H]2C[C@@H]1N(C)Cc1ccccc1	3	3	.	-8	.	.
COCCCn1c(=O)c2ccccc2n(Cc2ccc(C)cc2)c1=O	19	18	0	-7	.	.
O=C(c1ccccc1CCc1ccccc1)N1CCN(c2ccccn2)CC1	-1	-1	84*	-4	-8	-1
Cc1cc(NC(=O)CCC(=O)N(Cc2cccnc2)C(C(=O)NC(C)(C)C)c2ccccc2Cl)no1 (centres undefined)	2	0	57*	-6	-11	3
COc1ccc(OC)c(S(=O)(=O)Nc2cccc(-c3ccc(N4CCCCCC4)nn3)c2)c1	-2	-8	60*	-2	6	-4
COc1ccccc1-n1c(SCC(=O)NC2CC2)nc2ccccc2c1=O	-2	-3	60*	4	-6	-5
CCOc1cccc(OCCCNCCCOC)c1	-1	3	93*	-5	4	-6
CCOC(=O)c1c(O)c2c([nH]c1=O)CCCC2	7	2	-6	-5	.	.
COCCN(CCOC)C(=O)[C@@H](Cc1ccccc1)NC(=O)[C@H]1O[C@@H](n2ccc(N)nc2=O)[C@H](O)[C@@H]1O	-5	-2	.	0	.	.
Cc1ccc2c(c1)S/C(=C\c1cccc[n+]1C)N2CCO	2	-8	-21	-9	.	.
Fc1cccc(F)c1/C=N/Nc1ccccn1	0	-1	55*	-2	-4	-2
CCOc1ccc(-n2c(SCc3cccc4ccccc34)nnc2-c2ccc(C)cc2)cc1	-9	-3	.	.	.	.
Cc1nnc(SCCn2c(N3CCN(C)CC3)nc3c2c(=O)[nH]c(=O)n3C)s1	7	-3	-5	-1	.	.
C=CCN1C(=O)c2n[nH]c(COC)c2C1c1ccc(Br)cc1 (centres undefined)	-7	1	.	-8	.	.
Cc1ccc(C)c(N2CCN(c3ccncc3N)CC2)c1	0	0	55*	3	-3	-7
C1=C(CCNc2nnnn2-c2ccccc2)CCCC1	1	-4	55*	-8	4	-1
CCNC(=O)C(=O)NCc1ccncc1	1	1	62*	-1	4	-1
COC(=O)[C@]12C[C@H](CC(=O)NCc3cccc(C(F)(F)F)c3)C(=O)N(Cc3ccc(Cl)cc3Cl)C1=C[C@H](COCc1ccccc1)O[C@@H]2C	5	1	.	.	.	.
COc1cc2c(c(OC)c1OC)[C@@]1(c3ccccc3)CCCCC[C@H]1[C@@H]2NC(=O)C(F)(F)F	-7	-6	.	-5	.	.
COC(=O)Cn1c(=NC(=O)c2cc(-c3cccs3)nc3ccccc23)sc2cc(S(N)(=O)=O)ccc21	1	6	63*	-4	0	-6
CCOc1ccc(CN2CCN(Cc3cc4ccccc4o3)CC2CCO)cc1 (centres undefined)	2	5	66*	-12	5	3
